Assay results: ChEMBL document CHEMBL1275313, “Synthesis and biological evaluation of novel 10-benzyl-substituted 4,5-dichloro-10H-anthracen-9-ones as inhibitors of keratinocyte hyperproliferation” (Eur J Med Chem, 2010)

Key:
HaCaT [1] = assay: Antiproliferative activity against human HaCaT cells after 48 hrs by phase contrast microscopy; type: functional, cell-based
Summary of the method: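 HaCaT human keratinocytes were grown in DMEM with 10% fetal calf serum, penicillin and streptomycin at 37 °C under 8% CO2. After 48 h of exposure, dispersed cells were counted by phase-contrast microscopy. Inhibition = (1 − test/control) × 100, with test N = 3 and control N = 6–8. Significance was tested by Student's t-test. IC50 was obtained by nonlinear regression.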

[2] = tested on: Radical scavenging activity; assay: Antioxidant activity assessed as DPPH free radical scavenging activity by spectrophotometry; type: functional
Summary of the method: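 DPPH radical decrease read spectrophotometrically as absorbance at 520 nm. Percent interaction = (1 − test absorbance/control absorbance) × 100, with test means from N = 3 and control means from N = 8. EC50 is the concentration giving a 50% drop in DPPH absorbance, obtained by nonlinear regression. NDGA and α-tocopherol served as positive controls.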

HaCaT [3] = assay: Cytotoxicity against human HaCaT cells assessed as LDH release at 2 uM after 4 hrs; type: cell-based
Summary of the method: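 HaCaT cells were exposed to test compound for 4 h at 37 °C. Extracellular LDH activity was measured by the UV method with pyruvate and NADH and expressed in mU/mL. The vehicle control was 0.2% DMSO in culture medium, and Brij 35 with ultrasound was the positive control. N = 3, SD < 10%.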

Compound | IC50 (HaCaT [1]) [µM] | EC50 [2] [µM] | Activity (HaCaT [3]) [mU/ml]
O=C1c2cccc(Cl)c2C(Cc2ccc([N+](=O)[O-])cc2[N+](=O)[O-])c2c(Cl)cccc21 | 17 | > 50 | –
O=C1c2cccc(Cl)c2C(Cc2ccc([N+](=O)[O-])cc2)c2c(Cl)cccc21 | > 50 | > 50 | –
O=C1c2cccc(Cl)c2Cc2c(Cl)cccc21 | – | 29.5 | 64.4
O=C1c2cccc(Cl)c2C(Cc2cccc(OCc3ccccc3)c2)c2c(Cl)cccc21 | 22 | > 50 | –
COc1ccc(CC2c3c(Cl)cccc3C(=O)c3cccc(Cl)c32)cc1OCc1ccccc1 | > 50 | > 50 | –
O=C1c2c(O)cccc2Cc2cccc(O)c21 [ANTHRALIN] | – | 16.7 | 122.8
O=C1c2cccc(Cl)c2C(Cc2cccc(O)c2)c2c(Cl)cccc21 | 15 | > 50 | –
COc1ccc(OC)c(CC2c3c(Cl)cccc3C(=O)c3cccc(Cl)c32)c1 | 3.8 | > 50 | 60.6
COc1cccc(CC2c3c(Cl)cccc3C(=O)c3cccc(Cl)c32)c1 | 2 | > 50 | 65
COc1ccc(CC2c3c(Cl)cccc3C(=O)c3cccc(Cl)c32)cc1O | 0.7 | > 50 | 69.5
O=C1c2cccc(Cl)c2C(Cc2ccc(C(F)(F)F)cc2)c2c(Cl)cccc21 | 25 | > 50 | –
O=C1c2cccc(Cl)c2C(Cc2ccccc2[N+](=O)[O-])c2c(Cl)cccc21 | > 50 | > 50 | –
O=C1c2cccc(Cl)c2C(Cc2ccc(OCc3ccccc3)cc2)c2c(Cl)cccc21 | 36 | > 50 | –
COc1ccc(CC2c3c(Cl)cccc3C(=O)c3cccc(Cl)c32)cc1 | 5 | > 50 | 57.6
O=C1c2cccc(Cl)c2C(c2ccccc2)c2c(Cl)cccc21 | > 50 | > 50 | –
Cc1ccc(C2c3c(Cl)cccc3C(=O)c3cccc(Cl)c32)cc1 | > 50 | > 50 | –
O=C1c2cccc(Cl)c2C(Cc2ccccc2)c2c(Cl)cccc21 | 4.3 | > 50 | 69.6
O=C1c2cccc(Cl)c2C(Cc2ccc(OCc3ccccc3)c(OCc3ccccc3)c2)c2c(Cl)cccc21 | > 50 | > 50 | –
COc1cc(CC2c3c(Cl)cccc3C(=O)c3cccc(Cl)c32)cc(OC)c1 | 24 | > 50 | –
COc1cc(CC2c3c(Cl)cccc3C(=O)c3cccc(Cl)c32)cc(OC)c1OC | > 50 | > 50 | –
COc1ccc(C2c3c(Cl)cccc3C(=O)c3cccc(Cl)c32)cc1 | 20 | > 50 | –
O=C1c2cccc(Cl)c2C(Cc2cccc([N+](=O)[O-])c2)c2c(Cl)cccc21 | 5 | > 50 | 69.9
COc1ccc(CC2c3c(Cl)cccc3C(=O)c3cccc(Cl)c32)cc1OC | 5 | > 50 | 68.4
O=C1c2cccc(Cl)c2C(Cc2ccc(O)cc2)c2c(Cl)cccc21 | 19 | > 50 | –
Cc1ccc(CC2c3c(Cl)cccc3C(=O)c3cccc(Cl)c32)cc1 | 44 | > 50 | –
COc1ccccc1CC1c2c(Cl)cccc2C(=O)c2cccc(Cl)c21 | > 50 | > 50 | –
O=C1c2cccc(Cl)c2C(Cc2ccc(Cl)cc2)c2c(Cl)cccc21 | 36 | > 50 | –
O=C1c2cccc(Cl)c2C(Cc2ccccc2Cl)c2c(Cl)cccc21 | 30 | > 50 | –
O=C1c2cccc(Cl)c2C(Cc2ccc(O)c(O)c2)c2c(Cl)cccc21 | 18 | 6.3 | 76.6
